Assay results reported in publication PMC7079967 (Medicinal Chemistry Research, 2016).

What was measured:
Type in all cases: cell-based
[1] = tested on: human T-lymphocyte cells (CEM); assay: Antiproliferative; settings: 72 h, read-out: IC50 CEM
Summary of the method: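 Human T-lymphocyte CEM cells, suspended in growth medium, were left to proliferate in microtiter wells with varying amounts of test compound at 37 °C in a humidified, CO2-controlled atmosphere. After 72 h, cells were counted with a Coulter counter. IC50 is the concentration that inhibits cell proliferation by 50 %.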

[2] = tested on: human cervix carcinoma cells (HeLa); assay: Antiproliferative; settings: 96 h, read-out: IC50 HeLa
Summary of the method: (§1)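 Cells in growth medium proliferated with variable concentrations of test compound at 37 °C in a humidified CO2-controlled atmosphere. Incubation was 48 h for L1210 and 96 h for HeLa. Cell number was then counted with a Coulter counter. IC50 was the concentration inhibiting cell proliferation by 50 %.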

[3] = tested on: murine leukemia cells (L1210); assay: Antiproliferative; settings: Mus musculus, L1210, 48 h, read-out: IC50 L1210
Summary of the method: as §1

[4] = tested on: L1210, CEM and HeLa tumor cell lines; assay: Cytostatic activity stated over the three tumor cell lines together
[5] = tested on: Parainfluenza-3 virus; assay: Antiviral assay, virus-induced cytopathicity in Vero cells; settings: read-out: IC50 Parainfluenza-3 virus
[6] = tested on: Sindbis virus; assay: as above; settings: read-out: IC50 Sindbis virus
[7] = tested on: Reovirus-1; assay: as above; settings: read-out: IC50 Reovirus-1

| SMILES | IC50 [1] [µM] | IC50 [2] [µM] | IC50 [3] [µM] | cytostatic potential, fold lower than 6-mercaptopurine ([4]; compared with 6-mercaptopurine over L1210, CEM, HeLa) | IC50 ([4]; read-out: IC50, cytostatic activity against the three tumor cell lines) [µM] | IC50 [5] [µM] | IC50 [6] [µM] | IC50 [7] [µM] |
| --- | --- | --- | --- | --- | --- | --- | --- | --- |
| O=c1[nH]cc(F)c(=O)[nH]1 [5-Fluorouracil, reference compound] | 18 ± 5 | 0.54 ± 0.12 | 0.33 ± 0.17 | – | – | – | – | – |
| Sc1ncnc2nc[nH]c12 [6-Mercaptopurine, reference compound] | 2.8 ± 1.3 | 1.1 ± 0.1 | 2.8 ± 1.1 | – | – | – | – | – |
| CC(=O)OC[C@H]1O[C@@H](NC(=O)NC(=O)CCCc2ccc3c(c2)CCCC3)[C@H](OC(C)=O)[C@@H](OC(C)=O)[C@@H]1OC(C)=O [Compound 6b, N-4-(5,6,7,8-Tetrahydronaphthalen-2-yl)butanoyl-N′-(2,3,4,6-tetra-O-acetyl-β-D-glucopyranosyl)-urea] | 38 ± 10 | 66 ± 12 | 78 | – | – | – | – | – |
| CC(=O)OC[C@H]1O[C@@H](NC(=O)NC(=O)COc2ccc(-c3ccccc3)cc2)[C@H](OC(C)=O)[C@@H](OC(C)=O)[C@@H]1OC(C)=O [Compound 6c, N-2-(Biphenyl-4-yloxy)acetyl-N′-(2,3,4,6-tetra-O-acetyl-β-D-glucopyranosyl)-urea] | > 250 | > 250 | > 250 | – | – | – | – | – |
| O=C(CCCc1ccc2c(c1)CCCC2)NC(=O)N[C@@H]1O[C@H](CO)[C@@H](O)[C@H](O)[C@H]1O [Compound 7b, N-4-(5,6,7,8-Tetrahydronaphthalen-2-yl)butanoyl-N′-(β-D-glucopyranosyl)-urea] | > 250 | > 250 | > 250 | – | – | – | – | – |
| O=C(COc1ccc(-c2ccccc2)cc1)NC(=O)N[C@@H]1O[C@H](CO)[C@@H](O)[C@H](O)[C@H]1O [Compound 7c, N-2-(Biphenyl-4-yloxy)acetyl-N′-(β-D-glucopyranosyl)-urea] | 24 ± 1 | 19 ± 3 | 9 ± 5.9 | 5- to 15 fold | 9 to 24 | – | – | – |
| NC(=O)c1ncn([C@@H]2O[C@H](CO)[C@@H](O)[C@H]2O)n1 [Ribavirin] | – | – | – | – | – | 250 | > 250 | > 250 |
